Test results reported in ChEMBL document CHEMBL1255517, “CD4 mimics targeting the HIV entry mechanism and their hybrid molecules with a CXCR4 antagonist” (Bioorg Med Chem Lett, 2010).
pEC50, pIC50: −log10 of the molar value.

What was measured:
[1] = Cytotoxicity against human PM1 cells expressing CCR5 by MTT assay; assay type: cell-based
Outline: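 Mock-infected PM1/CCR5 cells were exposed to compound, with viability read by MTT. CC50 is the concentration that reduces viability by 50%. Values are means with standard deviation from at least three independent experiments.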

PM1 = assay: Inhibition of CD4-induced monoclonal antibody 4C11 binding to HIV1 JR-FL infected in human PM1 cells expressing CCR5 at 100 uM after 15 mins by FACS analysis (reference value: 27.60)
[2] = system: Human immunodeficiency virus 1; assay: Antiviral activity against HIV1 MNA infected in human PM1 cells expressing CCR5 assessed as protection against virus-induced cytopathogenicity by MTT assay; assay type: functional, organism-based; conditions: Human immunodeficiency virus 1, MNA
Outline: (§1)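 Cells were PM1/CCR5 infected with HIV-1, with viability read by MTT. IC50 is the compound concentration giving 50% protection against virus-induced cytopathogenicity. Values are means with standard deviation from at least three independent experiments.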

[3] = system: Human immunodeficiency virus 1; assay: Antiviral activity against HIV1 3B infected in human PM1 cells expressing CCR5 assessed as protection against virus-induced cytopathogenicity by MTT assay; assay type: functional, organism-based; conditions: Human immunodeficiency virus 1, 3B; outline: as §1
[4] = system: Human immunodeficiency virus 1; assay: Antiviral activity against HIV1 isolate 89.6 infected in human PM1 cells expressing CCR5 assessed as protection against virus-induced cytopathogenicity by MTT assay; assay type: functional, organism-based; conditions: Human immunodeficiency virus 1, isolate 89.6, PM1; outline: as §1
[5] = system: Human immunodeficiency virus 1; assay: Antiviral activity against HIV1 MTA infected in human PM1 cells expressing CCR5 assessed as protection against virus-induced cytopathogenicity by MTT assay; assay type: functional, organism-based; conditions: Human immunodeficiency virus 1, MTA; outline: as §1
[6] = system: Human immunodeficiency virus 1; assay: Antiviral activity against HIV1 3B infected in human MT2 cells assessed as protection against virus-induced cytopathogenicity by MTT assay; assay type: functional, organism-based
[7] = Selectivity index, ratio of CC50 for human PM1 cells expressing CCR5 to IC50 for HIV1 MNA; assay type: functional
[8] = Selectivity index, ratio of CC50 for human MT-2 cells to IC50 for HIV1 IIIB
[9] = molecular target: C-X-C chemokine receptor type 4 (Homo sapiens, UniProt P61073); assay: Displacement of [125I]-SDF-1-alpha from CXCR4 expressed in CHO cells; assay type: cell-based
[10] = Cytotoxicity against human MT2 cells by MTT assay; assay type: cell-based
[11] = Human immunodeficiency virus 1, 3B, MT2

Sequence of C-X-C chemokine receptor type 4 (P61073 whole entry): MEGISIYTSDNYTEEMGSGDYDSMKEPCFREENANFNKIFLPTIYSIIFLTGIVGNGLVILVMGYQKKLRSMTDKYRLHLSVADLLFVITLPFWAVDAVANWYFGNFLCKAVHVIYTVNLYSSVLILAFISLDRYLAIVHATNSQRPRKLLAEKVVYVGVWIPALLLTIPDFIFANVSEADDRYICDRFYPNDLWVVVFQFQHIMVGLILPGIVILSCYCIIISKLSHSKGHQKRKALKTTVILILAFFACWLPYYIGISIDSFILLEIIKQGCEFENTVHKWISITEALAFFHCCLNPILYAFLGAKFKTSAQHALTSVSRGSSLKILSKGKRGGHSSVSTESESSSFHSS

| SMILES | CC50 [1] [µM] | RFU (PM1) | pIC50 [3] | also measured |
| --- | --- | --- | --- | --- |
| O=C(Nc1ccc(Br)cc1)C(=O)NC1CCNCC1 | 50 | 52.3 |  | pIC50 [2]: 5.22 |
| O=C(Nc1ccc(Cl)cc1)C(=O)NC1CCNCC1 | 100 | 49.9 |  | pIC50 [2]: 5.10 |
| CN1CCC(NC(=O)C(=O)Nc2ccc(Cl)cc2)CC1 | > 300 | 33.6 | 4.17 | pIC50 [4]: < 4.00 |
| CC(C)CN1CCC(NC(=O)C(=O)Nc2ccc(Cl)cc2)CC1 | > 300 | 15.1 | < 4.00 | pIC50 [5]: 4.55 |
| CC1(C)CC(NC(=O)C(=O)Nc2ccc(Cl)cc2)CC(C)(C)N1 | 110 | 18.4 | 5.10 | pIC50 [4]: 5.00; pIC50 [6, 11]: 5.68; pIC50 [2]: 4.92; Selectivity Index [7]: 19.2 |
| N=C(N)NCCC[C@H](NC(=O)[C@@H]1CSSC[C@H](NC(=O)[C@H](Cc2ccc3ccccc3c2)NC(=O)[C@H](CCCNC(=N)N)NC(=O)[C@H](CCCNC(=N)N)NC(=O)c2ccc(F)cc2)C(=O)N[C@@H](Cc2ccc(O)cc2)C(=O)N[C@@H](CCCNC(N)=O)C(=O)N[C@@H](CCCNC(=N)N)C(=O)N[C@H](CCCCNC(=O)CCC(=O)NCCCCN2CCC(NC(=O)C(=O)Nc3ccc(Cl)cc3)CC2)C(=O)N2CCC[C@H]2C(=O)N[C@@H](Cc2ccc(O)cc2)C(=O)N[C@@H](CCCNC(=N)N)C(=O)N[C@@H](CCCNC(N)=O)C(=O)N1)C(N)=O [listing 1 of 2 here] |  |  |  | Selectivity Index [8]: 169 |
| N=C(N)NCCC[C@H](NC(=O)[C@@H]1CSSC[C@H](NC(=O)[C@H](Cc2ccc3ccccc3c2)NC(=O)[C@H](CCCNC(=N)N)NC(=O)[C@H](CCCNC(=N)N)NC(=O)c2ccc(F)cc2)C(=O)N[C@@H](Cc2ccc(O)cc2)C(=O)N[C@@H](CCCNC(N)=O)C(=O)N[C@@H](CCCNC(=N)N)C(=O)N[C@H](CCCCNC(=O)CCC(=O)NCCCCCCCCN2CCC(NC(=O)C(=O)Nc3ccc(Cl)cc3)CC2)C(=O)N2CCC[C@H]2C(=O)N[C@@H](Cc2ccc(O)cc2)C(=O)N[C@@H](CCCNC(=N)N)C(=O)N[C@@H](CCCNC(N)=O)C(=O)N1)C(N)=O [listing 1 of 2 here] |  |  |  | pIC50 ([6]; mt2): 7.45; pEC50 [9]: 8.15; CC50 [10]: 8.6 µM |
| O=C(O)CCC(=O)N1CCC(NC(=O)C(=O)Nc2ccc(Cl)cc2)CC1 | > 300 | 26.1 | < 4.00 | pIC50 [4]: < 4.00 |
| N=C(N)NCCC[C@H](NC(=O)[C@@H]1CSSC[C@H](NC(=O)[C@H](Cc2ccc3ccccc3c2)NC(=O)[C@H](CCCNC(=N)N)NC(=O)[C@H](CCCNC(=N)N)NC(=O)c2ccc(F)cc2)C(=O)N[C@@H](Cc2ccc(O)cc2)C(=O)N[C@@H](CCCNC(N)=O)C(=O)N[C@@H](CCCNC(=N)N)C(=O)N[C@H](CCCCNC(=O)CCC(=O)NCCCCCCCCN2CCC(NC(=O)C(=O)Nc3ccc(Cl)cc3)CC2)C(=O)N2CCC[C@H]2C(=O)N[C@@H](Cc2ccc(O)cc2)C(=O)N[C@@H](CCCNC(=N)N)C(=O)N[C@@H](CCCNC(N)=O)C(=O)N1)C(N)=O [listing 2 of 2 here] |  |  |  | Selectivity Index [8]: 244 |
| NC(=O)NCCC[C@@H]1NC(=O)[C@H](CCCN=C(N)N)NC(=O)[C@H](Cc2ccc(O)cc2)NC(=O)[C@@H]2CCCN2C(=O)[C@@H](CCCCNC(=O)CCC(=O)NCCCCCCN2CCC(NC(=O)C(=O)Nc3ccc(Cl)cc3)CC2)NC(=O)[C@H](CCCN=C(N)N)NC(=O)[C@H](CCCNC(N)=O)NC(=O)[C@H](Cc2ccc(O)cc2)NC(=O)[C@@H](NC(=O)[C@H](Cc2ccc3ccccc3c2)NC(=O)[C@H](CCCN=C(N)N)NC(=O)[C@H](CCCN=C(N)N)NC(=O)c2ccc(F)cc2)CSSC[C@@H](C(=O)N[C@@H](CCCN=C(N)N)C(N)=O)NC1=O [listing 1 of 2 here] |  |  |  | pIC50 [6, 11]: 7.44; pEC50 [9]: 7.73; CC50 [10]: 8 µM |
| Cc1ccc(NC(=O)C(=O)NC2CCNCC2)cc1 | 190 | 46 |  | pIC50 [2]: 4.70 |
| O=C(O)CN1CCC(NC(=O)C(=O)Nc2ccc(Cl)cc2)CC1 | 260 | 11.9 | < 4.00 |  |
| Cc1cn([C@H]2C[C@H](N=[N+]=[N-])[C@@H](CO)O2)c(=O)[nH]c1=O [ZIDOVUDINE] |  |  |  | pIC50 [6, 11]: 7.31 |
| CC(=O)N1CCC(NC(=O)C(=O)Nc2ccc(Cl)cc2)CC1 | > 300 | 29.1 | < 4.00 | pIC50 [4]: < 4.00 |
| NC(=O)NCCC[C@@H]1NC(=O)[C@H](CCCN=C(N)N)NC(=O)[C@H](Cc2ccc(O)cc2)NC(=O)[C@@H]2CCCN2C(=O)[C@@H](CCCCNC(=O)CCC(=O)NCCCCCCN2CCC(NC(=O)C(=O)Nc3ccc(Cl)cc3)CC2)NC(=O)[C@H](CCCN=C(N)N)NC(=O)[C@H](CCCNC(N)=O)NC(=O)[C@H](Cc2ccc(O)cc2)NC(=O)[C@@H](NC(=O)[C@H](Cc2ccc3ccccc3c2)NC(=O)[C@H](CCCN=C(N)N)NC(=O)[C@H](CCCN=C(N)N)NC(=O)c2ccc(F)cc2)CSSC[C@@H](C(=O)N[C@@H](CCCN=C(N)N)C(N)=O)NC1=O [listing 2 of 2 here] |  |  |  | Selectivity Index [8]: 219 |
| CC(C)C(=O)N1CCC(NC(=O)C(=O)Nc2ccc(Cl)cc2)CC1 | 45 | 8.27 | < 4.00 |  |
| N=C(N)NCCC[C@H](NC(=O)[C@@H]1CSSC[C@H](NC(=O)[C@H](Cc2ccc3ccccc3c2)NC(=O)[C@H](CCCNC(=N)N)NC(=O)[C@H](CCCNC(=N)N)NC(=O)c2ccc(F)cc2)C(=O)N[C@@H](Cc2ccc(O)cc2)C(=O)N[C@@H](CCCNC(N)=O)C(=O)N[C@@H](CCCNC(=N)N)C(=O)N[C@H](CCCCNC(=O)CCC(=O)NCCCCN2CCC(NC(=O)C(=O)Nc3ccc(Cl)cc3)CC2)C(=O)N2CCC[C@H]2C(=O)N[C@@H](Cc2ccc(O)cc2)C(=O)N[C@@H](CCCNC(=N)N)C(=O)N[C@@H](CCCNC(N)=O)C(=O)N1)C(N)=O [listing 2 of 2 here] |  |  |  | pIC50 [6, 11]: 7.29; pEC50 [9]: 8.36; CC50 [10]: 8.6 µM |
| Cc1ccc(NC(=O)C(=O)NC2CC(C)(C)NC(C)(C)C2)cc1 | 210 | 8.66 |  | pIC50 [2]: 4.82 |
| CC1(C)CC(NC(=O)C(=O)Nc2ccc(Br)cc2)CC(C)(C)N1 | 93 |  |  |  |
